ADAM17 inh: inhibitors of human ADAM17; inhibition, % at 6.95 µM; 370,000 tested, 0.83% active; P78536; recombinant ADAM17, EDANS/DABCYL FRET peptide cleavage;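 active = inhibition above the mean of compounds lying between control limits plus 3 SD, set per campaign, cut at about 8.5% in these data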
MPTP inh: blocks calcium-induced mitochondrial swelling | isolated mouse mitochondria, Ca2+ swelling absorbance, 30 min | 360,000 tested, 1.4% active | inhibition, % at 10 µM | AID 602449;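 active = inhibition of 50% or more, scaled per plate between neutral and stimulator controls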
GRIN3A LBD mod: modulates the human NR3A ligand-binding domain | NR3A LBD differential scanning fluorimetry, Tm shift; 0% = protein alone, 100% = glycine-bound protein | 340,000 tested, 2.5% active | AID 1259313 | Tm shift relative to glycine control, % at 25 µM;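 active = melting temperature shift of at least 10% of the positive control shift, at one fixed dose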
MT1-MMP act inh: MT1-MMP (human) activation inhibition. 360,000 tested, 0.061% active. HT1080 RFP-PRO-GFP cells, GFP/RFP ratio fluorescence, overnight; percent of plate control window, DMSO zero. P50281. GFP/RFP ratio change, % at 20 µM;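 active = GFP/RFP ratio change of at least 30% with cell ATP level not reduced by more than half and red fluorescence within 50% of control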
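Material – HT1080 RFP-PRO-GFP cells · Control set – DMSO wells and RFP-L50D-GFP cells · Incubation – overnight cell settling, then overnight compound exposure, 37 °C, 5% CO2 · Compound dosing – single-point 20 µM compound, 1% DMSO · Read-out – GFP/RFP fluorescence ratio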
ADAM10 inh: inhibits human ADAM10; O14672; recombinant ADAM10, EDANS/DABCYL FRET peptide cleavage, 3 h; inhibition, % at 7 µM; 370,000 tested, 0.62% active; AID 720582;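 active = inhibition above a per-campaign cutoff equal to the mean of compounds falling between control-based bounds plus 3 SD, cut at about 20% in these data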
Target sequence (O14672 214-748 limits assumed): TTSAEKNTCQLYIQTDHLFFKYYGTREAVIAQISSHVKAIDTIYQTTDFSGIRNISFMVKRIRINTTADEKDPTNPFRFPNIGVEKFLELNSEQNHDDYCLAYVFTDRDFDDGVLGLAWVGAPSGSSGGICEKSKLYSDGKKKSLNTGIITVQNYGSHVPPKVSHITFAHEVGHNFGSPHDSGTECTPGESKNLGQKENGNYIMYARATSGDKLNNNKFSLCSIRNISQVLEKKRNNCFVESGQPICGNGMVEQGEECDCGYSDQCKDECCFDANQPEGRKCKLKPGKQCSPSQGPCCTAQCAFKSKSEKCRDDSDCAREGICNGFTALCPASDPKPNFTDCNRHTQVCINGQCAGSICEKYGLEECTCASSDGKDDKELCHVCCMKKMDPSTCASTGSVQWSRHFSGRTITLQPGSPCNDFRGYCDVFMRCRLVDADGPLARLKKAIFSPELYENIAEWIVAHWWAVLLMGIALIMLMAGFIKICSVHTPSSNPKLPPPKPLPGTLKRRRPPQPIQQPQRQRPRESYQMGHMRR
SKN-1 inh: blocks SKN-1 activity in C. elegans; C. elegans VP596 Pgst-4::GFP/RFP ratio, acrylamide-induced, 24 h; inhibition, % at 21.8 µM; 360,000 tested, 0.49% active; AID 624304;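 active = interference check ratio from 0.5 to 1.5 plus GFP to RFP signal ratio inhibition reaching or exceeding a fixed threshold, cut at about 30% in these data, passing the limit was not always enough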
Rh123 counter: mitochondrial membrane potential, counter-screen; AID 624504; shares compounds with MPTP inh; isolated mitochondria, Rhodamine 123 fluorescence; inhibition, % at 10 µM; 5,000 tested, 78% active; in the data active = inhibition above about 22%
MPTP swell DR: dose response confirmation of mitochondrial permeability transition pore inhibitors. 780 tested, 58% active. shares compounds with MPTP inh. IC50, µM. isolated mitochondria swelling, absorbance; in the data active = IC50 below about 20 µM
MPTP cs DR: MPTP inhibitor counter-screen activity, dose response | 780 tested, 49% active | IC50, µM | shares compounds with MPTP inh | isolated mitochondria counterscreen, fluorescence read-out; in the data active = IC50 below about 80 µM
Each line names hits and unclear results; the compound was inactive in the other large screens (follow-up assays come after a bar, where shown). Sampled rows, rich in hits. Any-hit rate of the full collection: about 4.7%.

O=C(CSc1nnc2n1CCCN2C(=S)Nc1ccc(Cl)cc1)c1ccccc1	MPTP inh 84 | Rh123 counter 89
CC1CCCN(C(=S)SCC(=O)c2cc(Br)cc(Br)c2O)C1 (configuration not stated)	MPTP inh 59.0 | Rh123 counter 31.9
O=S(=O)(c1cccc2nsnc12)N1CCN(Cc2ccccc2)CC1	none
COc1ccc(NC2CCCN(C(=O)COc3ccc(Cl)cc3C)C2)cc1OC (configuration not stated)	none
S=C(Nc1ccc(Cl)cc1)Nc1cccc2cnccc12	MPTP inh 102 | Rh123 counter 93
Cn1nc(CC(=O)Nc2ccc3c(c2)CCC3)c2ccccc2c1=O	MPTP inh 95 | Rh123 counter 78
C=CCN(C(=O)c1cccc(S(=O)(=O)N2CCN(C)CC2)c1)c1nc(-c2ccccc2)cs1	MPTP inh 73 | Rh123 counter inactive | MPTP swell DR inactive | MPTP cs DR 76
Cc1ccc(NC(=S)NC(NC(=O)C(C)(C)C)C(Cl)(Cl)Cl)c(C)c1 (configuration not stated)	MPTP inh 57 | Rh123 counter 64
CC(C)(CO)NS(=O)(=O)c1ccc2c(c1)C(=NO)c1cc(S(=O)(=O)NC(C)(C)CO)ccc1-2	none
COc1ccc(-c2ccc(C(=O)NCc3ccncc3)c3occc23)c(C)c1	MPTP inh 92 (no result: GRIN3A LBD mod) | Rh123 counter 112
COc1ccc(/C=C2/Sc3ccc(C(=O)NCCN4CCCCCC4)cc3NC2=O)cc1	MPTP inh 87.1 | Rh123 counter inactive | MPTP swell DR 14 | MPTP cs DR 39.5
COC(=O)C1CCCCN1C(=O)c1cc(COc2cccc3cnccc23)on1 (configuration not stated)	MPTP inh 93 (no result: GRIN3A LBD mod) | Rh123 counter 100
Cc1ccc(S(=O)(=O)n2ccc(-c3c(-c4ccccc4)noc3C)n2)cc1	none (no result: MPTP inh, GRIN3A LBD mod, MT1-MMP act inh, SKN-1 inh)
CN(c1ccc(C(=O)NCCSCc2ccccc2)cc1)S(=O)(=O)c1ccccc1	none
O=C1C2CC=CCC2C(=O)N1c1n[nH]c(CCc2ccccc2)n1 (configuration not stated)	none
Cc1ccc(S(=O)(=O)NCc2ccc(C(=O)NCCN(Cc3ccccc3)C(C)C)cc2)cc1	MPTP inh 51 | Rh123 counter 71
CCOC(=O)c1[nH]c2ccc(C(=O)OC)cc2c1C(=O)OCC	none
O=C(Nc1cccc(-c2cscn2)c1)C1CCN(Cc2ccc(CO)o2)CC1	none
Cc1ccc(C)c(S(=O)(=O)C(C#N)c2nc3ccccc3nc2N2CC(C)OC(C)C2)c1 (configuration not stated)	MPTP inh 78 | Rh123 counter 76
Cc1ccc(C2=NC(=O)/C(=C/c3cc(O)c(O)c(Br)c3)S2)cc1	MPTP inh 114 | Rh123 counter 36
Cc1nn(CC(=O)NCCCc2ccccc2)c(=O)c2cc3occc3n12	none (no result: MT1-MMP act inh)
COc1cc(OC)cc(C(=O)NNC(=O)c2ccc3ccccc3n2)c1	none
CC(=O)c1c(C)oc2c1cc(NS(=O)(=O)c1ccc(C(=O)O)cc1)c1ccccc12	none
CCOC(=O)c1sc(NC(=O)c2ccncc2)c(C#N)c1C	MPTP inh 96.8 | Rh123 counter 86.6
O=C(CNC(=O)c1ccc(Br)o1)Nc1ccc(N2CCCCCC2)cc1	none
COc1ccc(-c2nc(CN3CCN(c4ncnc5ccccc45)CC3)c(C)o2)c(OC)c1	MPTP inh 66.1 | Rh123 counter 28.6
Oc1cccc(C(O)CNCc2ccc(-c3ccccc3)cc2)c1 (configuration not stated)	MPTP inh 91.6 | Rh123 counter inactive | MPTP swell DR 4.15 | MPTP cs DR 51.1
Nc1nonc1C(=O)NCCN=Cc1cc(Cc2ccccc2)cc(Br)c1O	MPTP inh 64 (no result: ADAM17 inh, ADAM10 inh) | Rh123 counter 31
Brc1cccc(-c2n[nH]c(-c3ccccc3)n2)c1	none
O=C(CNC(=O)/C(=C/c1ccccc1)NC(=O)c1ccc(Br)cc1)OCc1ccccc1	none
Cc1sc2ncnc(NCCCO)c2c1C	none
Cc1cc(C)nc(/N=c2/ssnc2Cl)c1	none
Fc1ccc(NC(=S)Nc2cccc3ccccc23)cc1F	MPTP inh 81 | Rh123 counter 98
C=CCOc1ccc(/C=C/C(C)=N\O)cc1	none
Fc1cccc(NC(=S)NCc2ccccc2Cl)c1	MPTP inh 86 | Rh123 counter 97
Cc1ccc(S(=O)(=O)N2CCC(=O)N(CCOCc3ccc(C(F)(F)F)cc3)CC2)cc1	ADAM17 inh 10, MPTP inh 78 | Rh123 counter 99
CCSc1nnc(NC(=O)Nc2cccc(C)c2)s1	MPTP inh 82 | Rh123 counter 84
Cn1c(N)c(N=Nc2ccc(S(N)(=O)=O)cc2)c(=O)n(C)c1=O	none
O=C(C1CCC1)N1CCc2cc(S(=O)(=O)Nc3ccc4c(c3)OCCO4)ccc21	MPTP inh 65.3 | Rh123 counter 81.3
CC(=O)c1cccc(Nc2ccc(-c3ccccc3F)nn2)c1	none
COc1cccc(C2(O)CCN(C(=O)c3cccs3)CC2)c1	none
COC(=O)c1c(NC(=O)C2CCCCC2)sc2c1CCN(C(C)C)C2	MPTP inh 55 | Rh123 counter inactive | MPTP swell DR inactive | MPTP cs DR inactive
OCCN1CCN(c2nc(-c3ccccc3)c3cc(Cl)ccc3n2)CC1	MPTP inh 79.6 | Rh123 counter inactive | MPTP swell DR 9.16 | MPTP cs DR inactive
O=C(Nc1ccc(Cl)cc1)Nc1nnc(SCc2ccc(Cl)cc2)s1	MPTP inh 85 | Rh123 counter 24
CSCCC(Nc1ncnc2ccc(Br)cc12)C(=O)O (configuration not stated)	none
COc1ccc(-c2csc(NC(=O)C3CCN(c4ncnc5sc(C)c(C)c45)CC3)n2)cc1OC	MPTP inh 88 | Rh123 counter 65
CC(=O)c1ccc(NC(=S)N2CCC(Cc3ccccc3)CC2)cc1	MPTP inh 61 | Rh123 counter 44
Cc1ccc(C)c(NS(=O)(=O)c2ccc(OCC(=O)NCc3ccccn3)cc2)c1	none
C/C(=N\NC(=O)c1cccc(S(=O)(=O)N2CCOCC2)c1)c1ccc(C)cc1	none
